Experimental data gathered from unrelated publications.
Target: Serine/threonine-protein kinase Nek1 (NEK1, Homo sapiens, UniProt Q96PY6)
Sequence (Q96PY6 1-1258, as in one of the studies): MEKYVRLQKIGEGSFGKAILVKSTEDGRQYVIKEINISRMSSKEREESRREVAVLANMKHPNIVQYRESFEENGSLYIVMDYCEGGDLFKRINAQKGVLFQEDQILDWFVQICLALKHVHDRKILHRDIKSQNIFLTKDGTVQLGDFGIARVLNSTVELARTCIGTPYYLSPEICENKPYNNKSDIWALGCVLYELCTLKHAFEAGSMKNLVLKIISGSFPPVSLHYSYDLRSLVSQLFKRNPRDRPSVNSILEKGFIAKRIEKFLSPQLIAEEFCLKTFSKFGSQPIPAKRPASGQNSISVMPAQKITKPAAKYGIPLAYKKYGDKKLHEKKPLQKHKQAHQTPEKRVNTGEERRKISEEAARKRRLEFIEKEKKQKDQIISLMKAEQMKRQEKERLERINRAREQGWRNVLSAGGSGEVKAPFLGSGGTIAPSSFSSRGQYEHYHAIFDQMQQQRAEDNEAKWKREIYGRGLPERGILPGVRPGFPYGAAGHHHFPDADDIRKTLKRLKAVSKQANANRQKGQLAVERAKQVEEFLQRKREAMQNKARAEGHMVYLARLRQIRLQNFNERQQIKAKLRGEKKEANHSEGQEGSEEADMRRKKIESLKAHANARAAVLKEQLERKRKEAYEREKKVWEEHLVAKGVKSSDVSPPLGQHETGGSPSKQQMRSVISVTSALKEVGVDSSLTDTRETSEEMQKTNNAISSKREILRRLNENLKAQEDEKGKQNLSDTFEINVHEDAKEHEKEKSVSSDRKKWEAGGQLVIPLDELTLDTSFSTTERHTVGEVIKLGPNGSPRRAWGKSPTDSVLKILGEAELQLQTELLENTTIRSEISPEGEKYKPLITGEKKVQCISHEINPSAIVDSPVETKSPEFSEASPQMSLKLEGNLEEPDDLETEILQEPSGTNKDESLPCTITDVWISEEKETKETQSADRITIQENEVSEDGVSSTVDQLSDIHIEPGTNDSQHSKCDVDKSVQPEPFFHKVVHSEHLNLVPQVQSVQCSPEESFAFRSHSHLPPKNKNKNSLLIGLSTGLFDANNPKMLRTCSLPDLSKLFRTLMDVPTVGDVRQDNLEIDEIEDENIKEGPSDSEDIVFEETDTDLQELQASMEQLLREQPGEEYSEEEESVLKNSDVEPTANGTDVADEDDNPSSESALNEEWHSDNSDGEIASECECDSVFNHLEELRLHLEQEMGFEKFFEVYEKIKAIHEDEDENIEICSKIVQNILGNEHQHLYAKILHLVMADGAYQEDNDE

Compound | assay | test system | setting | quantity | result
COc1cc(Cl)c(C(=O)N[C@@H](CN[C@H]2CC[C@@H](N)CC2)Cc2ccc(C#N)cc2)cc1-c1ccc(CN[C@H](C)c2ccc(C)cc2)o1 | enzyme activity, inhibitor | – | 1 µM | remaining activity | 93%
COc1cc2ncnc(Nc3ccc(Oc4ccccc4)cc3C)c2cc1OC | enzyme activity, inhibitor | – | 1 µM | inhibition | -2%
CNc1cc(Oc2cc(C(=O)Nc3cc(N4CCN(C)CC4)cc(C(F)(F)F)c3)ccc2C)ncn1 | target engagement in cells, inhibitor, chemoproteomics | Huh-7 | 1 µM | inhibition | -12.5%
CO[C@@H](C)c1c(Nc2ccc([C@@H](N(C)C(=O)C3CCS(=O)(=O)CC3)C(F)(F)F)cc2)cnc2cc(Cl)nn12 | cell-free assay, competition with immobilised ligand | – | 1 µM | remaining binding | 100%
c1cnn2ncc(-c3ccnc(N4CCC45COC5)n3)c2c1 | binding | – | 1 µM | remaining binding | 100%
Nc1c(C(=O)NCc2ccc(C(=O)NCCCC3CCCCC3)cc2)cnn1-c1ccccc1 | cell-free assay, competition with immobilised ligand | – | 0.1 µM | remaining binding | 84%
CCCS(=O)(=O)Nc1ccc(F)c(C(=O)c2c[nH]c3ncc(-c4ccc(Cl)cc4)cc23)c1F | enzyme activity, inhibitor | – | 1 µM | inhibition | < 20%
C[S+]([O-])c1ccc(-c2nc(-c3ccncc3)c(-c3ccc(F)cc3)[nH]2)cc1 (stereo not shown) | cell-free assay | – | 0.5 µM | remaining signal | 94.7%
C[C@@H](c1cccc(C#N)c1)n1cc(Cl)cc(C(N)=O)c1=N | cell-free assay, competition with immobilised ligand | – | 1 µM | remaining binding | 100%
Cc1ccc(C(=O)Nc2ccc(CN3CCN(C)CC3)c(C(F)(F)F)c2)cc1C#Cc1cnc2cccnn12 | enzyme activity, inhibitor | – | 23.5 nM | remaining activity | 98%
O=C1Nc2ccc(Cl)cc2C1=Cc1cc(Cl)c(O)c(Cl)c1 | cell-free assay | – | 0.5 µM | remaining signal | 81.5%
CCN1CCN(Cc2ccc(NC(=O)c3ccc(C)c(/C=C/c4cnc5[nH]ccc5c4OC)c3)cc2C(F)(F)F)CC1 | target engagement in cells, inhibitor, chemoproteomics | A-375 | 5 µM | inhibition | -11.6%
Cc1sc(C(=O)NC2COC2)cc1-n1cc(NC(=O)Nc2c(F)cccc2Cl)cn1 | enzyme activity, inhibitor | – | 10 µM | remaining activity | 90.4%
Cc1c(NC(=O)c2cc(C(N)=O)nc3cc(F)ccc23)c(C(F)(F)F)nn1Cc1ccc(C(C)(C)C)cc1 | cell-free assay, competition with immobilised ligand | – | 1 µM | remaining binding | 97%
O=C(Nc1cnn(-c2csc(C(=O)NC3COC3)c2)c1)Nc1c(F)cccc1Cl | enzyme activity, inhibitor | – | 5 µM | remaining activity | 77.2%
CC(C)(C)c1nc(-c2cccc(NS(=O)(=O)c3c(F)cccc3F)c2F)c(-c2ccnc(N)n2)s1 | enzyme activity, inhibitor, radiometric | – | 1 µM | remaining activity | 63%
c1ccc(CNc2nc(N3CCOc4ccccc43)nc3c2CCCC3)cc1 | target engagement in cells, inhibitor, chemoproteomics | – | 20 mM | inhibition | -7.6%
CC/C(=N\NC(=O)NCc1cccc(O)c1)c1ccc(O)c(C)c1O | enzyme activity, inhibitor | – | 0.1 µM | inhibition | -6%
C[C@H](c1ccnc(Nc2nc3ccc(-c4cc(N(C)C)ncn4)cc3[nH]2)c1)N1CCN(C(=O)CC(F)(F)F)CC1 | cell-free assay, competition with immobilised ligand | – | 0.1 µM | remaining binding | 93%
O=C1NC(=O)c2cc(Nc3ccc(F)cc3)c(Nc3ccc(F)cc3)cc21 | cell-free assay | – | 0.5 µM | remaining signal | 88%
CS(=O)(=O)c1cc(C2(NC(=O)c3cncc4c3cnn4-c3ccc(F)cc3)CC2)ccn1 | cell-free assay, competition with immobilised ligand | – | 1 µM | remaining binding | 45%
Cn1cnc(Br)c1C1=CN(c2ncnc3[nH]cnc23)CCS1 | enzyme activity, inhibitor, radiometric | – | 50 nM | inhibition | 33.1%
